A word on the IC50: it is the concentration needed to halve the response being measured. One may read the inhibition as the drop in the measured response relative to a control, in per cent. The term EC50 denotes the concentration at which the effect is half-maximal. A low value points to greater potency.

Activity calls are given as the source filed them. The rule behind the calls is not given here.

The values that follow come from ChEMBL document CHEMBL4190328, “Design, Synthesis, and Biological Evaluation of Tetrahydroisoquinoline-Based Histone Deacetylase 8 Selective Inhibitors” (ACS Med Chem Lett, 2017).

The target of one assay is T1, Histone deacetylase 8 (Homo sapiens, UniProt Q9BY41).
T1 sequence (Q9BY41 whole entry): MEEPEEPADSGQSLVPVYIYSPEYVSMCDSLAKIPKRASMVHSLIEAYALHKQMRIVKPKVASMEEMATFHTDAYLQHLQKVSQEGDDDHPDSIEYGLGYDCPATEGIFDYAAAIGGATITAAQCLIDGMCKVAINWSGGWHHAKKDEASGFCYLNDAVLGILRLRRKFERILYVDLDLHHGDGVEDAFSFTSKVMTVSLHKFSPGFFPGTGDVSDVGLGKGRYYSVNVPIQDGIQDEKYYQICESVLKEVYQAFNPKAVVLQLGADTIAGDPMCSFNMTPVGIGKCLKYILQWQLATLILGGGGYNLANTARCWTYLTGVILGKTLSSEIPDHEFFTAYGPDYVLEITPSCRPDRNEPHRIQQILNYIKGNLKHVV
Briefly: Inhibition of recombinant HDAC8 (unknown origin) expressed in Escherichia coli using fluor de Lys(R) as substrate pretreated for 5 mins followed by substrate addition measured after 35 mins by fluorescence assay.

For assay [1], the system named is SH-SY5Y. Briefly: Inhibition of class 1 HDAC in human SH-SY5Y cells assessed as increase in acetylation of histone H3 at 0.1 to 10 uM after 24 hrs by Western blot analysis. It counts as cell-based. In short, it runs like this:
(§1)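 SH-SY5Y cells were treated with the stated concentrations for 24 h. Lysates were analysed by Western blot for acetylated histone H3 and acetylated α-tubulin.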
In general terms: In western blotting, separated proteins are transferred to a membrane and probed.

The test system of assay [2] is SH-SY5Y. Briefly: Inhibition of class 2 HDAC in human SH-SY5Y cells assessed as increase in acetylation of alpha-tubulin at 0.1 to 10 uM after 24 hrs by Western blot analysis. It counts as cell-based. In short, it runs like this:
as §1

In the next assay the test system is IMR-5. As to the kind of experiment: Cytotoxicity against human IMR5 cells expressing TP53 after 48 hrs by CellTiter96 AQueous one solution cell proliferation assay. It counts as functional, cell-based. Particulars: IMR-5, 48 h. The gist of the method: (§2)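 Neuroblastoma cells were exposed to compound for 48 h and viability was read by MTS assay. Values are mean ± standard deviation of at least three independent experiments.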

The species named for a further assay is Homo sapiens. Briefly: Selectivity ratio of IC50 for recombinant full-length human C-terminal FLAG-His-tagged HDAC1 expressed in baculovirus infected Sf9 insect cells to IC50 for recombinant HDAC8 (unknown origin) expressed in Escherichia coli.
Another assay deals with Histone deacetylase 1 (Homo sapiens, UniProt Q13547). Briefly: Inhibition of recombinant full-length human C-terminal FLAG-His-tagged HDAC1 expressed in baculovirus infected Sf9 insect cells using Boc-L-Lys(Ac)-AMC as substrate preincubated for 5 mins followed by substrate addition measured after 35 mins by fluorescence assay.
Sequence of Histone deacetylase 1 (Q13547 whole entry): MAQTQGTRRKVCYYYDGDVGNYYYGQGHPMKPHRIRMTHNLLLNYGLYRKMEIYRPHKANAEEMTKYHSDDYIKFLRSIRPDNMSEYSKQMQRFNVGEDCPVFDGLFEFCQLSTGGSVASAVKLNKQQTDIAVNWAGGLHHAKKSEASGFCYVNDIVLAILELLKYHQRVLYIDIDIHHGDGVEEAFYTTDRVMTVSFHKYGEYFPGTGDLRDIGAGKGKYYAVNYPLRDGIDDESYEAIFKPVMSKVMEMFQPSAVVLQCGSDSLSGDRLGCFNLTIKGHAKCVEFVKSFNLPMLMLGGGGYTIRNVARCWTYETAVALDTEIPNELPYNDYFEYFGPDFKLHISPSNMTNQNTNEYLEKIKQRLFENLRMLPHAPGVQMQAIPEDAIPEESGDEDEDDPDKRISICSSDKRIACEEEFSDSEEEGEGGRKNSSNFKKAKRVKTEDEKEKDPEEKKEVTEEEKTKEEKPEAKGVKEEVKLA
Assay [3] relates to SH-SY5Y. As to the kind of experiment: Cytotoxicity against human SH-SY5Y cells expressing TP53 after 48 hrs by CellTiter96 AQueous one solution cell proliferation assay. It counts as functional, cell-based. In short, it runs like this:
as §2

Assay [4] has as its target T2, Protein deacetylase HDAC6 (Homo sapiens) (UniProt Q9UBN7).
T2 sequence (whole entry): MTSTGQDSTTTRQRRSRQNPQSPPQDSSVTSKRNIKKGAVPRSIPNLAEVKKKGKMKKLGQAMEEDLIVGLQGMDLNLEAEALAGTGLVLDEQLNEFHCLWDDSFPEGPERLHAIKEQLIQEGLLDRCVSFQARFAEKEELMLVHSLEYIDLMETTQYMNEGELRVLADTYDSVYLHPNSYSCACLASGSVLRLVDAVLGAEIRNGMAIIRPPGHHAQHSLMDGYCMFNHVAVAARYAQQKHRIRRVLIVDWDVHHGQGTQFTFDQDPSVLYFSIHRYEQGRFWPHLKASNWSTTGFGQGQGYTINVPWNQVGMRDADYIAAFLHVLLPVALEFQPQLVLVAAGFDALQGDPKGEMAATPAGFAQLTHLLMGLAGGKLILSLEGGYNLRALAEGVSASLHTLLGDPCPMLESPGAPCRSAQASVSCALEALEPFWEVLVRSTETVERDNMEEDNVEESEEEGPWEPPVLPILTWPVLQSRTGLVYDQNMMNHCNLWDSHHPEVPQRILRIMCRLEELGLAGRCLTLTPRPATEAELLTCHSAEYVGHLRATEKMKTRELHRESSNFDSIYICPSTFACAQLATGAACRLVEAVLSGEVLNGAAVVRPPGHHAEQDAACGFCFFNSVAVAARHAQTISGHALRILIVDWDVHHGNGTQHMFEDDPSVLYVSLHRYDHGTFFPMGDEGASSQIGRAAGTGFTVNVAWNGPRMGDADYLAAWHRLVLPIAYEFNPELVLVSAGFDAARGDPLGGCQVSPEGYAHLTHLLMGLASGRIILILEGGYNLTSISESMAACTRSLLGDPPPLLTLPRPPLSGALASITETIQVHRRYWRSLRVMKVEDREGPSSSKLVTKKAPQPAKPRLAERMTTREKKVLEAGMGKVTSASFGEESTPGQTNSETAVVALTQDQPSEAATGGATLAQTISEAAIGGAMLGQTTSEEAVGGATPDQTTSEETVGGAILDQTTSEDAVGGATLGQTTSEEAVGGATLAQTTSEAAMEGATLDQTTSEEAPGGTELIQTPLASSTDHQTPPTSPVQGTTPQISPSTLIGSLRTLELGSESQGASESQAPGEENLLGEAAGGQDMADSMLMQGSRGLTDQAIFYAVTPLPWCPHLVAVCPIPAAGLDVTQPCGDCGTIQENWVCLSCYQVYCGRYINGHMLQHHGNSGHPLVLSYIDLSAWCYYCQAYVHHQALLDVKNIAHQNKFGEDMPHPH
As to the kind of experiment: Inhibition of recombinant human HDAC6 at 10 uM using fluorogenic HDAC substrate 3 by fluorescence assay relative to control. In short, it runs like this: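 HDAC6 activity was measured with test compound at 10 μM and reported as percent inhibition. Values are mean ± standard deviation of at least two independent experiments, rounded to two significant figures.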

For assay [5], the target named is Histone deacetylase 3/Nuclear receptor corepressor 2 (HDAC3/NCoR2) (Homo sapiens, UniProt O15379). As to the kind of experiment: Inhibition of recombinant human full-length C-terminal His-tagged HDAC3 (395 to 489 residues)/human NCOR2 expressed in baculovirus infected Sf9 insect cells using Boc-L-Lys(Ac)-AMC as substrate pretreated for 5 mins followed by substrate addition measured after 35 mins by fluorescence assay.
Sequence of Histone deacetylase 3/Nuclear receptor corepressor 2 (HDAC3/NCoR2) (O15379 whole entry, the tested form may be a part): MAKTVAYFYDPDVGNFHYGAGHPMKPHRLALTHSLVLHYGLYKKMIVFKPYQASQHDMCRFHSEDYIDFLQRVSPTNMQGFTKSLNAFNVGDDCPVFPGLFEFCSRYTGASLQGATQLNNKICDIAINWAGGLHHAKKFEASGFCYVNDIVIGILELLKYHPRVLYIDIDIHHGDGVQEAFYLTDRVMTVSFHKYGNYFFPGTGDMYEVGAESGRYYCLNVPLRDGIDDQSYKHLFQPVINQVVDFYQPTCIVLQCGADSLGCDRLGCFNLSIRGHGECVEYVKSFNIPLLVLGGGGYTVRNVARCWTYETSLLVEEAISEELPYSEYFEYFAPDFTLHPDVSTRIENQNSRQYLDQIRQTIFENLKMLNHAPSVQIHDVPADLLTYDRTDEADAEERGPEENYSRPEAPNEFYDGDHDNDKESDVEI
Sequence of Histone deacetylase 3/Nuclear receptor corepressor 2 (HDAC3/NCoR2) (Q9Y618 whole entry, further chain, the tested form may be a part): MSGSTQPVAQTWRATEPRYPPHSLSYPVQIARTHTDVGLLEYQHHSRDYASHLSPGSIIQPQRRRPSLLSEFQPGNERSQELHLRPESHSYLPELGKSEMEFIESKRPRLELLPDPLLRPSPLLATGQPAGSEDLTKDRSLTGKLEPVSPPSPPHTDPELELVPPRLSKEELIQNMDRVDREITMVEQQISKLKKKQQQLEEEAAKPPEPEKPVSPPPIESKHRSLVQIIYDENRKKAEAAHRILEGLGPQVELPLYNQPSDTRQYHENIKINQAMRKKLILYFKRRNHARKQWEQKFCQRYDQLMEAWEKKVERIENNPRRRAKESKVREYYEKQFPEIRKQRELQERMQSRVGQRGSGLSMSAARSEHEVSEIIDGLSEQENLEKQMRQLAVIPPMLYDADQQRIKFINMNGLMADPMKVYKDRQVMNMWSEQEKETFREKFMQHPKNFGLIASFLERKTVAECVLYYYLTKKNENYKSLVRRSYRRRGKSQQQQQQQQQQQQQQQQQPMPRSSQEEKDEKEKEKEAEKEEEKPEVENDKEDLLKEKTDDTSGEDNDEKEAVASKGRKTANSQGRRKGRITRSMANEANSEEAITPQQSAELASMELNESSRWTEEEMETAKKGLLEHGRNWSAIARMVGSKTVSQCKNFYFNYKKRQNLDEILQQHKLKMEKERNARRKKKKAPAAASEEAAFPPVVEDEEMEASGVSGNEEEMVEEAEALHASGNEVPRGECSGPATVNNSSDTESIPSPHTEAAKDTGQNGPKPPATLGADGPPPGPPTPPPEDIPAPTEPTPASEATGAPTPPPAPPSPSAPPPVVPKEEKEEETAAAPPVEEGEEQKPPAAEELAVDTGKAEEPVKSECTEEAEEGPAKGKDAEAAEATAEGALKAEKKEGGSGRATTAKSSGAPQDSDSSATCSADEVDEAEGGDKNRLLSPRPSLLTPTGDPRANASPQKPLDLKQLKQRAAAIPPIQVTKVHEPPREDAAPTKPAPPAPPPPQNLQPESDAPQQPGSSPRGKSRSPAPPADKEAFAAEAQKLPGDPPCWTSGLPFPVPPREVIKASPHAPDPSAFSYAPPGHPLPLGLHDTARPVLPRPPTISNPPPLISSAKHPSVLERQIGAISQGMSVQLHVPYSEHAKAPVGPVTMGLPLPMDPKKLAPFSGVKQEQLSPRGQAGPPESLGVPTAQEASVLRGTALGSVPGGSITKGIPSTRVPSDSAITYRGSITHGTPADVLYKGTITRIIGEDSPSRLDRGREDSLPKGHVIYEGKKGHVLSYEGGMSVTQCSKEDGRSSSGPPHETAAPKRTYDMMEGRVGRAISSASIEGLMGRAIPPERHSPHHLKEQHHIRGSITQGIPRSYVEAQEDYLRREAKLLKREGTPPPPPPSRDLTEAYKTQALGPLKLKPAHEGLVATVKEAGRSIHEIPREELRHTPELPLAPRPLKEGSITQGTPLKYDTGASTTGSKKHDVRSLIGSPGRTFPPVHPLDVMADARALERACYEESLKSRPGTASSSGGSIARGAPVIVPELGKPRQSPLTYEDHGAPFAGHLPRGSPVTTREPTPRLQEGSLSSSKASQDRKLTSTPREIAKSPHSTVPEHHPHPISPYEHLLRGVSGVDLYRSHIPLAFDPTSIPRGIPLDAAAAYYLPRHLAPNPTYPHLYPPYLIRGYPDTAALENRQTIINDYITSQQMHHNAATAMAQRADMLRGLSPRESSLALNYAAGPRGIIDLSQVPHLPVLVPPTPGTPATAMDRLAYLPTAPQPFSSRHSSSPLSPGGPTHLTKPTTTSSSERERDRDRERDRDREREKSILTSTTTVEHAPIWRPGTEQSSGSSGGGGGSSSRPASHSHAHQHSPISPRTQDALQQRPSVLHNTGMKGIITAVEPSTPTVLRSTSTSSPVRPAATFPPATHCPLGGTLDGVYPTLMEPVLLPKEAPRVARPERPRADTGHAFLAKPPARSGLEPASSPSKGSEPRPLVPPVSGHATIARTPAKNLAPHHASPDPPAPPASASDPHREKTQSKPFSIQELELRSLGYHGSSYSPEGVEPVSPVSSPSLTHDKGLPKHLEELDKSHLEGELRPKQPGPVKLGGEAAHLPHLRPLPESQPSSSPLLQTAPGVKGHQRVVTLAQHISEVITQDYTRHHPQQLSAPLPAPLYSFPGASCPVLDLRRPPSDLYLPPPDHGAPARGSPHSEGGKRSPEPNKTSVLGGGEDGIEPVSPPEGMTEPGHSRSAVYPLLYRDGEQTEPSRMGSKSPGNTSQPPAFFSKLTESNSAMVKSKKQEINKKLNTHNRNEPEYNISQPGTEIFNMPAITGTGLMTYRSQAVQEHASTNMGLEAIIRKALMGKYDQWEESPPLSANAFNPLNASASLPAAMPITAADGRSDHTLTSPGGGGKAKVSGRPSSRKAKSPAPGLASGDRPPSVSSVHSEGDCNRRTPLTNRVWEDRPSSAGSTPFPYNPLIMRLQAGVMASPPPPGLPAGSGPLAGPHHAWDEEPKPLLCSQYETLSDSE

The target of the next assay is Histone deacetylase 2 (Homo sapiens, UniProt Q92769). As to the kind of experiment: Inhibition of recombinant human full-length C-terminal His-tagged HDAC2 expressed in baculovirus infected Sf9 insect cells using Boc-L-Lys(Ac)-AMC as substrate preincubated for 5 mins followed by substrate addition measured after 35 mins by fluorescence assay.
Sequence of Histone deacetylase 2 (Q92769 whole entry): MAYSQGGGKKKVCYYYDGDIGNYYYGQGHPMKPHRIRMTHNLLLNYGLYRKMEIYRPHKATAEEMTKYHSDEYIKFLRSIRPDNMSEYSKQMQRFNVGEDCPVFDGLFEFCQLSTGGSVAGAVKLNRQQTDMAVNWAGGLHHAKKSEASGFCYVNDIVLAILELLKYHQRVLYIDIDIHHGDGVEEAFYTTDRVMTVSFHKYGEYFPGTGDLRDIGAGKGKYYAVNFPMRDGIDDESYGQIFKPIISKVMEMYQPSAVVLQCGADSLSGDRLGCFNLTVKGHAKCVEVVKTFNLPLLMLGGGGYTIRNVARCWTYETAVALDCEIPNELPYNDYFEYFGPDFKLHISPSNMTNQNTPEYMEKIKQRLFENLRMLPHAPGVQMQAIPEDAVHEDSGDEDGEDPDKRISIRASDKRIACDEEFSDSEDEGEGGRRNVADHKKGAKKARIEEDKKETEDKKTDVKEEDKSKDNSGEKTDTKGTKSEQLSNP

For `O=C(CCN1CCc2ccccc2C1c1ccc(-c2ccccc2)cc1)NO` (stereo not given), the IC50 stood at 0.055 µM on Histone deacetylase 8, 7.3 µM at Histone deacetylase 1, 38 µM in assay [5] and 47 µM at Histone deacetylase 2. Moreover, the inhibition entry with SH-SY5Y [1] and in the assay with SH-SY5Y [2] was “inactive” each time. Moreover, the figures for the 50% effective concentration (EC50) in the assay on IMR-5 and in the assay on SH-SY5Y [3] were 5.8 µM and 0.76 µM, respectively. The Ratio IC50 in the assay filed under Homo sapiens was 135. For the same compound, the inhibition in assay [4] stood at 39%.
